# Screening data from PubChem.
# ERAP1 HTS inh: human ERAP1 aminopeptidase inhibitors, primary screen, biochemical, single point, plate reader; Endoplasmic reticulum aminopeptidase 1 (Homo sapiens), Q9NZ08; recombinant ERAP1, Leu-AMC fluorescence, 60 min; inhibition, % at 10.7 µM; 340,000 compounds, 0.15% hits; AID 652197, 2013;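 active means mean replicate inhibition of at least 30%, or all replicates individually reaching that 30% level; inactive means mean below 30% and not every replicate reaching it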;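 further: 0% = neutral control wells and 100% = L-leucinethiol positive control wells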
# miR-122 sensor: miR-122 Renilla sensor signal increase in Huh7, primary screen, miR-122 inhibitor project, cell-based, single point, plate reader; Huh7 miR-122 Renilla luciferase sensor, 48 h; neutral wells = 0, positive control = 100; activation (reporter increase), % at 12.5 µM; 340,000 compounds, 0.3% hits;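 active means mean replicate activation score at least 90 and every replicate individually at or above 90; inconclusive means only one of the two criteria met; inactive means neither criterion met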;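 further: higher luciferase means less miR-122 activity so hits act as miR-122 inhibitors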
# DENV2 CPE rescue: inhibitors of DENV2 cytopathic effect, primary screen, cell-based, plate reader, single concentration. CPE inhibition, % at 9.99 µM. AID 651640, 2012. 350,000 compounds, 1.7% hits. DENV2-infected cells, cytopathic effect rescue; in the data active means CPE inhibition above about 20%, passing the limit was not always enough; inconclusive means no clear call, values can overlap the other calls; tested in BHK-21 cells;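 further: 0% = median of neutral control wells and 100% = median of positive control wells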
# F508del corr: F508del CFTR correction, initial screen, CFBE line, single point | CFBE cells, YFP halide quenching; stimulated with forskolin plus potentiator P3; % fluorescence drop versus neutral controls | AID 720511, 2013 | 350,000 compounds, 0.36% hits | activity (quench increase), % at 7.58 µM;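 active means mean added fluorescence quench of at least 8% versus neutral control, with both replicates also reaching 8%; inconclusive means only one of the mean or replicate conditions met; inactive means mean below 8% and not both replicates reaching 8%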;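 further: cells transiently co-express mutant CFTR-F508del with the halide-sensitive YFP; corrector assay measuring rescue of mutant channel to the surface after 24 h compound exposure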
# E-sel inducer: E-selectin induction in HUVECs, primary screen, imaging, HUVEC, immunofluorescence imaging, single point. P16581. activation, % at 7.58 µM. 260,000 compounds, 0.37% hits. normalized: neutral wells 0, TNF-alpha wells 100;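 active means mean E-selectin-positive cell signal at least 10% of the positive control, reached in at least 60% of replicates, without over 20% cell loss; inconclusive means no rule given, readout overlaps actives, possibly toxicity-flagged; inactive means the rest, including those meeting only one limit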
# Target sequence (P16581 whole entry, looked up): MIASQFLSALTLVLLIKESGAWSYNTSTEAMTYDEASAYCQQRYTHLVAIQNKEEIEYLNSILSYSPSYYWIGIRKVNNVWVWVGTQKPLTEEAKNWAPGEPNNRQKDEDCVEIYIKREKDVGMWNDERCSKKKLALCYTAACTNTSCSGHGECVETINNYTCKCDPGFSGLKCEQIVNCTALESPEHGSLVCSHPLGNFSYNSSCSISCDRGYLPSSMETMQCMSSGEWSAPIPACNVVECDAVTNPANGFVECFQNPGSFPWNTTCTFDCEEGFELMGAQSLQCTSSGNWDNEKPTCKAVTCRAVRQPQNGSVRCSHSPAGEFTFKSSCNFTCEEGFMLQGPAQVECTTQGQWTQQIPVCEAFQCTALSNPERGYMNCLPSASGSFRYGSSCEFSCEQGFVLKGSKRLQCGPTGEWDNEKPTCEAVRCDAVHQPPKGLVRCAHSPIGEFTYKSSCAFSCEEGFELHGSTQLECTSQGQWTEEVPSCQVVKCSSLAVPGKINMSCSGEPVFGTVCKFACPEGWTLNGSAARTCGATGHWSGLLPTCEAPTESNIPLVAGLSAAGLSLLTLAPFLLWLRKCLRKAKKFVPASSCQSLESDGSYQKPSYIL
#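 System: HUVEC / Compound: single concentration / Signal: immunofluorescence imaging / Read-out: percent E-selectin-positive cells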
# INS-1E GSIS act: GLuc luminescence reporter in INS-1E cells, primary screen for activators of glucose-dependent secretion of insulin; activation, % at 16.6 µM; INS-1E GLuc reporter insulin secretion, 2-3 h; 370,000 compounds, 0.61% hits;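 active means lowest replicate activation of at least 40%, so every replicate reaches that level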;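 further: 0% = median of neutral control wells and 100% = median of IBMX positive control wells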
# Starred values were filed as active, the others as inactive; ? = inconclusive; . = no result shown; [ ] = remark or other dose. Shown are actives, neighbours in structure and some others; about 2.6% of the full set was active somewhere.
SMILES,ERAP1 HTS inh,miR-122 sensor,DENV2 CPE rescue,F508del corr,E-sel inducer,INS-1E GSIS act
O=C(c1cc2c(c(-c3cccc(Br)c3)n1)[C@H](CCO)NC2)N1CCCCC1,1,.,35*,-3,16,-3
Cc1cc(C)c(S(=O)(=O)NCCCn2ccnc2)cc1C,0,129*,-1,1,0,1
COc1ccc(NC(=O)Nc2ccc3c(c2)C(=O)N([C@H](C)CO)C[C@H](C)[C@H](CN(C)C(=O)NC2CCCCC2)OCCCC[C@H](C)O3)cc1,0,-5[16.7 µM],-12,-2,0,-1
CS(=O)(=O)N1[C@H](CO)[C@@H](c2ccc(C#CC3CC3)cc2)[C@@H]1C#N,2,.,26*,-1,0,5
Cc1nc2cc(NS(=O)(=O)c3c(C)c(C)cc(C)c3C)ccc2s1,.,313*,.,.,.,.
O=S(=O)(N[C@@H]1CC[C@@H](CCn2cc(-c3ccccn3)nn2)O[C@H]1CO)c1cccc(Cl)c1,-2,0[16.7 µM],37*,2,0,-6
COc1ccc2c3c(n(C)c2c1)[C@H](CO)N(Cc1ccncc1)CC31CCN(C(=O)Cc2ccncc2)CC1,2,.,77*,0,0,-3
CCOc1cc(N2CCOCC2)c(OCC)cc1NS(=O)(=O)c1ccc(Cl)s1,.,113*,.,.,.,.
C[C@H]1CN([C@@H](C)CO)S(=O)(=O)c2ccc(C#Cc3ccc(F)cc3)cc2O[C@@H]1CN(C)C(=O)c1ccccn1,-3,19[16.7 µM],-7,1,0,16
CCCNC(=O)[C@@H]1[C@@H](CO)[C@@H]2Cn3c(ccc(/C=C/c4ccccc4)c3=O)[C@@H]2N1CC,0,.,4,.,0,-13
CCCNC(=O)N1C[C@@H]2[C@H](c3ccccc31)[C@@H](CO)N2C(=O)NCCC,3,-11[16.7 µM],?,0,0,10
Cc1ccc(S(=O)(=O)Nc2ccc3c(c2)C(=O)N([C@H](C)CO)C[C@H](C)[C@@H](CN(C)S(=O)(=O)c2cn(C)cn2)OCCCC[C@@H](C)O3)cc1,-2,11[16.7 µM],-1,-1,0,36
CSc1ccc(/C=C/C(=O)OCC(=O)N2CCN(S(=O)(=O)c3ccc(C)cc3C)CC2)cc1,2,-4,25*,-2,.,-9
CC(C)NC(=O)N(C)C[C@H]1Oc2ccc(NC(=O)C3CCCCC3)cc2CC(=O)N([C@@H](C)CO)C[C@H]1C,-3,-6[16.7 µM],10,-1,0,10
O=C(Nc1nc2ccccc2[nH]1)c1ccccc1O,2,.,-7,2,0,16
Cc1noc(C)c1NC(=O)Nc1cccc2c1O[C@@H](CN(C)Cc1ccccc1)[C@@H](C)CN([C@H](C)CO)C2=O,3,25[16.7 µM],4,4,1,3
C[C@@H]1CN([C@@H](C)CO)C(=O)Cc2cc(NC(=O)Nc3ccc(F)cc3)ccc2O[C@@H]1CN(C)Cc1ccncc1,0,1[16.7 µM],3,-5,127*,-12
CS(=O)(=O)N1CC2(C1)[C@@H](c1ccccc1)[C@@H](CO)N2Cc1ccccc1,1,.,28*,0,0,3
Cc1ccc(S(=O)(=O)N[C@H]2CC[C@@H](CCn3cc(-c4cccc(F)c4)nn3)O[C@H]2CO)cc1,-2,.,34*,4,0,-18
O=C(Nc1cc(F)ccc1F)N1CC(=O)N2[C@@H](CO)[C@@H](c3ccc(-c4cccnc4)cc3)[C@@H]2C1,0,.,23*,1,0,15
C[C@@H]1CN([C@@H](C)CO)C(=O)c2cc(-c3cccc(C#N)c3)cnc2O[C@@H]1CN(C)Cc1ccncc1,0,-3[16.7 µM],4,2,1,7
C[C@H]1CN([C@@H](C)CO)S(=O)(=O)c2ccc(C#CCN(C)C)cc2O[C@H]1CN(C)Cc1ccncc1,1,2[16.7 µM],5,-2,0,9
O=C1CCc2cc(S(=O)(=O)N3CCN(c4ccc(F)cc4)CC3)cc3c2N1CC3,-1,-4,-3,1,0,47*
COc1cccc(-c2ccc([C@H]3[C@H](CO)N4C(=O)CN(C(=O)c5ccncc5)C[C@@H]34)cc2)c1,-1,.,9,2,0,10
COc1ccc(NC(=O)N(C)C[C@@H]2Oc3ccc(N(C)C)cc3CC(=O)N([C@H](C)CO)C[C@@H]2C)cc1,1,1[16.7 µM],6,2,-4,7
C[C@@H]1CCCCO[C@H](CN(C)Cc2ccc(C(F)(F)F)cc2)[C@H](C)CN([C@@H](C)CO)C(=O)c2cc(NC(=O)c3ccccc3)ccc2O1,1,21[16.7 µM],140*,5,0,-23
O=C(NCc1ccccc1)[C@H]1[C@H](CO)[C@H]2Cn3c(cccc3=O)[C@@H]1N2C(=O)c1cnccn1,-5,.,-1,2,0,5
